≈ marks a conversion by molar mass, not a printed value. Calls of active or inactive are those of the source. The calls are words filed in the database; no cut-off is given here.
Key:
[1] = test system: Staphylococcus aureus; assay: Antibacterial activity against methicillin-resistant Staphylococcus aureus BAA-1707 assessed as bacterial growth inhibition incubated for 16 hrs by CLSI based broth microdilution method; type: functional
How it was run: (§1)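 Broth microdilution per CLSI in LB, eleven two-fold serial dilutions spanning 0.10 to 100 µM. Inoculum ~10⁵ cells/well from fresh log-phase culture (OD₆₀₀ 0.6–0.8). MIC taken as lowest concentration preventing growth after 16 h at 37 °C, read by OD₆₀₀ turbidity. DMSO vehicle control, top 0.5% v/v. At least three independent experiments.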

[2] = test system: Streptococcus pneumoniae; assay: Antibacterial activity against Streptococcus pneumoniae 6303 assessed as bacterial growth inhibition incubated for 16 hrs by CLSI based broth microdilution method; type: functional
How it was run: (§2)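 CLSI broth microdilution in LB: eleven 2-fold serial dilutions, 0.10–100 µM. DMSO vehicle/negative control diluted from 0.5% v/v. Wells seeded with ~10⁵ cells from log-phase culture (OD₆₀₀ 0.6–0.8), held 16 h at 37 °C. MIC taken as the lowest concentration preventing growth by OD₆₀₀ turbidity. Minimum three independent experiments.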

[3] = test system: Enterococcus faecalis; assay: Antibacterial activity against Enterococcus faecalis OG1RF assessed as bacterial growth inhibition incubated for 16 hrs by CLSI based broth microdilution method; type: functional
How it was run: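 Broth microdilution per CLSI in brain-heart infusion: eleven 2-fold dilutions spanning 0.10–100 µM, with DMSO vehicle/negative control topping at 0.5% v/v. Inoculum ~10⁵ cells/well from log-phase culture (OD₆₀₀ 0.6–0.8). 37 °C, 16 h. MIC is the lowest concentration preventing growth, read as OD₆₀₀ turbidity. At least three independent experiments.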

[4] = test system: Staphylococcus epidermidis; assay: Antibacterial activity against methicillin-resistant Staphylococcus epidermidis 35984 assessed as bacterial growth inhibition incubated for 16 hrs by CLSI based broth microdilution method; type: functional; how it was run: as §1
[5] = test system: Staphylococcus aureus; assay: Antibacterial activity against methicillin-resistant Staphylococcus aureus BAA-44 assessed as bacterial growth inhibition incubated for 16 hrs by CLSI based broth microdilution method; type: functional; how it was run: as §1
[6] = test system: Staphylococcus aureus; assay: Antibacterial activity against methicillin-resistant Staphylococcus aureus 1707 assessed as zone of inhibition at 10 mM incubated for 16 hrs by agar diffusion assay; type: functional
How it was run: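 Modified Kirby-Bauer disk diffusion. 100 µL MRSA 1707 inoculum (OD₆₀₀ 0.7, ~10⁸ CFU) spread on LB agar and left 30 min. 10 µL of 10 mM DMSO compound solution then pipetted onto the plate. Incubation 16 h at 37 °C; zone of inhibition area (cm²) measured. Three independent experiments.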

[7] = test system: Staphylococcus aureus; assay: Antibacterial activity against Staphylococcus aureus clinical isolate 156 assessed as bacterial growth inhibition incubated for 16 hrs by CLSI based broth microdilution method; type: functional
[8] = test system: Staphylococcus epidermidis; assay: Antibacterial activity against Staphylococcus epidermidis 12228 assessed as bacterial growth inhibition incubated for 16 hrs by CLSI based broth microdilution method; type: functional; how it was run: as §2
[9] = Metal chelating activity assessed as formation of phenazine-iron complex measured for 1 to 60 mins by UV-vis spectroscopy; conditions: time 1-60 min
How it was run: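 Compound from a 10 mM DMSO stock diluted in DMSO in a cuvette, alone or with ammonium iron(II) sulfate hexahydrate (10 mM aqueous stock). Spectra of the compound-only cuvette and the iron-containing cuvette are compared by UV-vis spectrometry to judge phenazine–iron(II) complex formation.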

[10] = test system: Staphylococcus aureus; assay: Antibacterial activity against Staphylococcus aureus clinical isolate 147 assessed as bacterial growth inhibition incubated for 16 hrs by CLSI based broth microdilution method; type: functional
[11] = test system: Staphylococcus epidermidis; assay: Antibacterial activity against Staphylococcus epidermidis clinical isolate CL-1 assessed as bacterial growth inhibition incubated for 16 hrs by CLSI based broth microdilution method; type: functional
[12] = test system: Enterococcus; assay: Antibacterial activity against vancomycin-resistant Enterococcus 700221 assessed as bacterial growth inhibition incubated for 16 hrs by CLSI based broth microdilution method; type: functional
How it was run: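 Growth scored by OD₆₀₀ turbidity after 16 h at 37 °C; MIC is the lowest concentration preventing growth. DMSO vehicle control up to 0.5% v/v. Three or more independent experiments.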

[13] = Cytotoxicity against HEK293 cells incubated for 48 hrs by MTT assay; type: toxicity, cell-based; conditions: human
How it was run: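 HEK-293 cells (10⁴/well) in DMEM with 10% FBS, penicillin/streptomycin, settled overnight at 37 °C, 5% CO₂. Medium replaced with compound at 0.10–100 µM (2-fold steps); DMSO as negative control. After 48 h at 37 °C, MTT (5 mg/mL stock) added for 3 h. Formazan dissolved in DMSO, OD read at 570 nm. Eight replicates per treatment.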

[14] = test system: Staphylococcus aureus; assay: Antibacterial activity against Staphylococcus aureus clinical isolate 129 assessed as bacterial growth inhibition incubated for 16 hrs by CLSI based broth microdilution method; type: functional
[15] = test system: Staphylococcus aureus; assay: Antibacterial activity against Staphylococcus aureus clinical isolate 138 assessed as bacterial growth inhibition incubated for 16 hrs by CLSI based broth microdilution method; type: functional
[16] = test system: Staphylococcus aureus; assay: Antibacterial activity against methicillin-resistant Staphylococcus aureus 1707 assessed as bacterial growth inhibition incubated for 16 hrs by CLSI based broth microdilution method; type: functional; how it was run: as §1
[17] = Hemolytic activity against red blood cells (unknown origin) at 200 uM; type: toxicity, cell-based, Erythrocyte; conditions: read-out: Activity

| SMILES | MIC [1] | MIC [2] | MIC [3] | MIC [4] | MIC [5] | diameter of the inhibition zone (DIZ) [6] | MIC [7] | MIC [8] | Activity [9] | MIC [10] | MIC [11] | MIC [12] | CC50 at 48 h [13] | MIC [14] | MIC [15] | MIC [16] | hemolysis at 200 µM [17] |
| --- | --- | --- | --- | --- | --- | --- | --- | --- | --- | --- | --- | --- | --- | --- | --- | --- | --- |
| Cc1cccc2nc3c(OS(=O)(=O)Cc4ccccc4)c(Br)c(Cl)c(Br)c3nc12 | > 100 µM | > 100 µM | > 100 µM | > 100 µM | > 100 µM | 0 cm2 | > 100 µM | > 100 µM | inactive | > 100 µM | > 100 µM | > 100 µM | 49.6 µM | > 100 µM | > 100 µM | > 100 µM | – |
| O=[N+]([O-])c1ccc(CS(=O)(=O)Oc2c(Br)cc(Br)c3nc4c(C(F)(F)F)cc(C(F)(F)F)cc4nc23)cc1 | 1.56 µM (≈ 1.08 µg/mL) | 0.2 µM (≈ 0.138 µg/mL) | 0.78 µM (≈ 0.538 µg/mL) | 0.78 µM (≈ 0.538 µg/mL) | 4.69 µM (≈ 3.23 µg/mL) | 2.57 cm2 | – | 0.15 µM (≈ 0.103 µg/mL) | inactive | – | – | 1.56 µM (≈ 1.08 µg/mL) | 2.9 µM | – | – | 1.56 µM (≈ 1.08 µg/mL) | 10.4% |
| Oc1c(Br)cc(Br)c2nc3c(C(F)(F)F)cc(C(F)(F)F)cc3nc12 | 0.15 µM (≈ 0.0735 µg/mL) | 0.1 µM (≈ 0.049 µg/mL) | 0.1 µM (≈ 0.049 µg/mL) | 0.05 µM (≈ 0.0245 µg/mL) | 0.15 µM (≈ 0.0735 µg/mL) | 4.58 cm2 | – | 0.1 µM (≈ 0.049 µg/mL) | Active | – | – | 0.2 µM (≈ 0.098 µg/mL) | – | – | – | 0.1 µM (≈ 0.049 µg/mL) | 16.7% |
| O=S(=O)(Cc1ccccc1)Oc1c(Br)cc(Br)c2nc3c(C(F)(F)F)cc(C(F)(F)F)cc3nc12 | > 100 µM | 0.2 µM (≈ 0.129 µg/mL) | 0.39 µM (≈ 0.251 µg/mL) | 1.56 µM (≈ 1 µg/mL) | 18.8 µM (≈ 12.1 µg/mL) | 1.07 cm2 | – | 0.15 µM (≈ 0.0966 µg/mL) | inactive | – | – | 0.78 µM (≈ 0.502 µg/mL) | 3.6 µM | – | – | > 100 µM | – |
| O=[N+]([O-])c1ccc(CS(=O)(=O)Oc2c(Br)cc(Br)c3nc4cc(Cl)ccc4nc23)cc1 | 0.1 µM (≈ 0.0588 µg/mL) | 0.15 µM (≈ 0.0881 µg/mL) | 4.69 µM (≈ 2.76 µg/mL) | 0.39 µM (≈ 0.229 µg/mL) | 0.15 µM (≈ 0.0881 µg/mL) | 0.66 cm2 | – | 0.15 µM (≈ 0.0881 µg/mL) | inactive | – | – | 0.59 µM (≈ 0.347 µg/mL) | 6.4 µM | – | – | 0.1 µM (≈ 0.0588 µg/mL) | < 1% |
| O=S(=O)(Cc1ccccc1)Oc1c(Br)cc(Br)c2nc3ccccc3nc12 | > 100 µM | > 100 µM | > 100 µM | > 100 µM | > 100 µM | 0 cm2 | > 100 µM | > 100 µM | inactive | > 100 µM | > 100 µM | > 100 µM | > 100 µM | > 100 µM | > 100 µM | > 100 µM | – |
| O=S(=O)(Cc1ccccc1)Oc1c(Br)cc(Br)c2nc3cc(Cl)ccc3nc12 | 2.35 µM (≈ 1.28 µg/mL) | 1.56 µM (≈ 0.847 µg/mL) | > 100 µM | – | – | 0 cm2 | – | 3.13 µM (≈ 1.7 µg/mL) | inactive | – | – | > 100 µM | 30.3 µM | – | – | 3.13 µM (≈ 1.7 µg/mL) | – |
| Oc1c(Br)cc(Br)c2nc3cc(Cl)ccc3nc12 | 0.075 µM (≈ 0.0291 µg/mL) | 0.3 µM (≈ 0.117 µg/mL) | – | – | 0.15 µM (≈ 0.0583 µg/mL) | 1.7 cm2 | – | 0.3 µM (≈ 0.117 µg/mL) | Active | – | – | – | – | – | – | 0.1 µM (≈ 0.0388 µg/mL) | < 1% |
| CN[C@H](CC(C)C)C(=O)N[C@H]1C(=O)N[C@@H](CC(N)=O)C(=O)N[C@H]2C(=O)N[C@H]3C(=O)N[C@H](C(=O)N[C@H](C(=O)O)c4cc(O)cc(O)c4-c4cc3ccc4O)[C@H](O)c3ccc(c(Cl)c3)Oc3cc2cc(c3O[C@@H]2O[C@H](CO)[C@@H](O)[C@H](O)[C@H]2O[C@H]2C[C@](C)(N)[C@H](O)[C@H](C)O2)Oc2ccc(cc2Cl)[C@H]1O [VANCOMYCIN] | – | 0.59 µM (≈ 0.855 µg/mL) | 1.56 µM (≈ 2.26 µg/mL) | 0.59 µM (≈ 0.855 µg/mL) | 0.3 µM (≈ 0.435 µg/mL) | – | – | 1.56 µM (≈ 2.26 µg/mL) | – | – | 0.59 µM (≈ 0.855 µg/mL) | > 100 µM | – | – | – | – | < 1% |

Source: ChEMBL document CHEMBL5329167, “Design, synthesis and evaluation of halogenated phenazine antibacterial prodrugs targeting nitroreductase enzymes for activation” (RSC Med Chem, 2023)
